Laboratory results as given in ChEMBL document CHEMBL4145497, “Discovery of 2-aminothiazolyl berberine derivatives as effectively antibacterial agents toward clinically drug-resistant Gram-negative Acinetobacter baumanii” (Eur J Med Chem, 2018).

Legend:
Saccharomyces cerevisiae = assay: Antifungal activity against Saccharomyces cerevisiae ATCC 9763 by CLSI two fold serial dilution method; assay type: functional
[1] = Aqueous solubility of the compound in phosphate buffer at pH 7.4 after 3 hrs by UV detection assay; assay type: physicochemical
Procedure, shortened: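 Water solubility measured at physiological pH, with berberine as the control.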

Staphylococcus aureus [2] = assay: Antibacterial activity against Staphylococcus aureus ATCC 25923 after 18 to 24 hrs by CLSI two fold serial dilution method; assay type: functional
Candida albicans [3] = assay: Antifungal activity against Candida albicans ATCC 76615 by CLSI two fold serial dilution method; assay type: functional
Cyberlindnera jadinii = assay: Antifungal activity against Candida utilis ATCC 9950 by CLSI two fold serial dilution method; assay type: functional; conditions: Williopsis jadinii
Micrococcus luteus = assay: Antibacterial activity against Micrococcus luteus ATCC 4698 after 18 to 24 hrs by CLSI two fold serial dilution method; assay type: functional
Candida parapsilosis = assay: Antifungal activity against Candida parapsilosis ATCC 22019 by CLSI two fold serial dilution method; assay type: functional; conditions: Lodderomyces parapsilosis
Bacillus subtilis = assay: Antibacterial activity against Bacillus subtilis ATCC 21216 after 18 to 24 hrs by CLSI two fold serial dilution method; assay type: functional
Pseudomonas aeruginosa [4] = assay: Antibacterial activity against Pseudomonas aeruginosa ATCC 27853 after 18 to 24 hrs by CLSI two fold serial dilution method; assay type: functional
Aspergillus flavus = assay: Antifungal activity against Aspergillus flavus ATCC 204304 by CLSI two fold serial dilution method; assay type: functional
Pichia norvegensis = assay: Antifungal activity against Candida mycoderma ATCC 96918 by CLSI two fold serial dilution method; assay type: functional
Escherichia coli [5] = assay: Antibacterial activity against Escherichia coli DH52 after 18 to 24 hrs by CLSI two fold serial dilution method; assay type: functional
Escherichia coli [6] = assay: Antibacterial activity against drug-resistant Escherichia coli after 18 to 24 hrs by CLSI two fold serial dilution method; assay type: functional
Staphylococcus aureus [7] = assay: Antibacterial activity against methicillin-resistant Staphylococcus aureus N315 after 18 to 24 hrs by CLSI two fold serial dilution method; assay type: functional
Enterococcus faecalis = assay: Antibacterial activity against drug-resistant Enterococcus faecalis after 18 to 24 hrs by CLSI two fold serial dilution method; assay type: functional
Candida albicans [8] = assay: Antifungal activity against drug-resistant Candida albicans by CLSI two fold serial dilution method; assay type: functional
Candida tropicalis = assay: Antifungal activity against drug-resistant Candida tropicalis by CLSI two fold serial dilution method; assay type: functional
Aspergillus fumigatus = assay: Antifungal activity against drug-resistant Aspergillus fumigatus by CLSI two fold serial dilution method; assay type: functional
Klebsiella pneumoniae = assay: Antibacterial activity against drug-resistant Klebsiella pneumoniae after 18 to 24 hrs by CLSI two fold serial dilution method; assay type: functional
Acinetobacter baumannii = assay: Antibacterial activity against drug-resistant Acinetobacter baumannii after 18 to 24 hrs by CLSI two fold serial dilution method; assay type: functional
Pseudomonas aeruginosa [9] = assay: Antibacterial activity against drug-resistant Pseudomonas aeruginosa after 18 to 24 hrs by CLSI two fold serial dilution method; assay type: functional

C=CCOc1c(OC)cc(/C=N/Nc2nccs2)c2c1CN1CCc3cc4c(cc3C1C2)OCO4 (stereo not drawn)
520 µM: MIC (Bacillus subtilis) | MIC (Pichia norvegensis)
1040 µM: MIC (Saccharomyces cerevisiae)
7020 to 10200 µg/mL: solubility at 3 h [1]
130 µM: MIC (Candida albicans [3]) | MIC (Cyberlindnera jadinii) | MIC (Micrococcus luteus) | MIC (Escherichia coli [5])
70 µM: MIC (Candida parapsilosis)
260 µM: MIC (Pseudomonas aeruginosa [4]) | MIC (Aspergillus flavus)
30 µM: MIC (Staphylococcus aureus [2])

COc1cc(/C=N/NC(N)=S)c2c(c1OCc1ccc(Cl)c(Cl)c1)CN1CCc3cc4c(cc3C1C2)OCO4 (stereo not drawn)
220 µM: MIC (Saccharomyces cerevisiae) | MIC (Staphylococcus aureus [2]) | MIC (Cyberlindnera jadinii) | MIC (Candida parapsilosis) | MIC (Staphylococcus aureus [7]) | MIC (Bacillus subtilis) | MIC (Pseudomonas aeruginosa [4]) | MIC (Klebsiella pneumoniae) | MIC (Pseudomonas aeruginosa [9])
110 µM: MIC (Escherichia coli [6]) | MIC (Candida tropicalis) | MIC (Escherichia coli [5])
30 µM: MIC (Acinetobacter baumannii)
440 µM: MIC (Candida albicans [3]) | MIC (Micrococcus luteus) | MIC (Enterococcus faecalis) | MIC (Candida albicans [8]) | MIC (Aspergillus flavus) | MIC (Pichia norvegensis)
3 µM: MIC (Aspergillus fumigatus)

CCOc1c(OC)cc(/C=N/NC(N)=S)c2c1CN1CCc3cc4c(cc3C1C2)OCO4 (stereo not drawn)
140 µM: MIC (Candida albicans [3]) | MIC (Micrococcus luteus) | MIC (Staphylococcus aureus [7]) | MIC (Enterococcus faecalis) | MIC (Candida albicans [8]) | MIC (Aspergillus fumigatus) | MIC (Acinetobacter baumannii)
280 µM: MIC (Escherichia coli [6]) | MIC (Saccharomyces cerevisiae) | MIC (Cyberlindnera jadinii) | MIC (Bacillus subtilis) | MIC (Candida tropicalis) | MIC (Klebsiella pneumoniae) | MIC (Pichia norvegensis) | MIC (Escherichia coli [5])
560 µM: MIC (Aspergillus flavus)
70 µM: MIC (Staphylococcus aureus [2]) | MIC (Candida parapsilosis) | MIC (Pseudomonas aeruginosa [4]) | MIC (Pseudomonas aeruginosa [9])

COc1cc(/C=N/NC(N)=S)c2c(c1O)CN1CCc3cc4c(cc3C1C2)OCO4 (stereo not drawn)
600 µM: MIC (Escherichia coli [6]) | MIC (Cyberlindnera jadinii) | MIC (Aspergillus flavus)
9 µM: MIC (Candida parapsilosis)
300 µM: MIC (Saccharomyces cerevisiae) | MIC (Micrococcus luteus) | MIC (Enterococcus faecalis) | MIC (Candida albicans [8]) | MIC (Bacillus subtilis) | MIC (Candida tropicalis) | MIC (Pichia norvegensis) | MIC (Escherichia coli [5])
150 µM: MIC (Staphylococcus aureus [2]) | MIC (Candida albicans [3]) | MIC (Staphylococcus aureus [7]) | MIC (Pseudomonas aeruginosa [4]) | MIC (Aspergillus fumigatus) | MIC (Klebsiella pneumoniae) | MIC (Acinetobacter baumannii) | MIC (Pseudomonas aeruginosa [9])

CCCCCCCCCCOc1c(OC)cc(/C=N/Nc2nccs2)c2c1CN1CCc3cc4c(cc3C1C2)OCO4 (stereo not drawn)
220 µM: MIC (Candida albicans [3]) | MIC (Cyberlindnera jadinii) | MIC (Micrococcus luteus) | MIC (Candida parapsilosis) | MIC (Bacillus subtilis) | MIC (Pseudomonas aeruginosa [4]) | MIC (Escherichia coli [5])
430 µM: MIC (Saccharomyces cerevisiae) | MIC (Aspergillus flavus) | MIC (Pichia norvegensis)
110 µM: MIC (Staphylococcus aureus [2])
61 µg/mL: solubility at 3 h [1]

COc1cc(/C=N/Nc2nccs2)c2c(c1OCc1ccc(Cl)cc1)CN1CCc3cc4c(cc3C1C2)OCO4 (stereo not drawn)
450 µM: MIC (Staphylococcus aureus [2]) | MIC (Candida albicans [3]) | MIC (Bacillus subtilis) | MIC (Pichia norvegensis)
890 µM: MIC (Saccharomyces cerevisiae) | MIC (Aspergillus flavus)
374 to 3190 µg/mL: solubility at 3 h [1]
220 µM: MIC (Cyberlindnera jadinii) | MIC (Micrococcus luteus) | MIC (Pseudomonas aeruginosa [4])
60 µM: MIC (Candida parapsilosis)
110 µM: MIC (Escherichia coli [5])

COc1cc(/C=N/NC(N)=S)c2c(c1OCC#N)CN1CCc3cc4c(cc3C1C2)OCO4 (stereo not drawn)
280 µM: MIC (Escherichia coli [6]) | MIC (Saccharomyces cerevisiae) | MIC (Staphylococcus aureus [2]) | MIC (Candida albicans [3]) | MIC (Cyberlindnera jadinii) | MIC (Micrococcus luteus) | MIC (Candida parapsilosis) | MIC (Staphylococcus aureus [7]) | MIC (Enterococcus faecalis) | MIC (Candida albicans [8]) | MIC (Candida tropicalis) | MIC (Pseudomonas aeruginosa [4]) | MIC (Aspergillus flavus) | MIC (Escherichia coli [5]) | MIC (Acinetobacter baumannii) | MIC (Pseudomonas aeruginosa [9])
70 µM: MIC (Aspergillus fumigatus)
550 µM: MIC (Bacillus subtilis) | MIC (Klebsiella pneumoniae) | MIC (Pichia norvegensis)

COc1cc(/C=N/Nc2nccs2)c2c(c1OCc1cccc(Cl)c1)CN1CCc3cc4c(cc3C1C2)OCO4 (stereo not drawn)
450 µM: MIC (Candida albicans [3]) | MIC (Cyberlindnera jadinii) | MIC (Aspergillus flavus)
60 µM: MIC (Candida parapsilosis)
110 µM: MIC (Bacillus subtilis)
220 µM: MIC (Staphylococcus aureus [2]) | MIC (Micrococcus luteus) | MIC (Pseudomonas aeruginosa [4]) | MIC (Pichia norvegensis)
890 µM: MIC (Saccharomyces cerevisiae) | MIC (Escherichia coli [5])
374 to 3190 µg/mL: solubility at 3 h [1]

COc1cc(/C=N/NC(N)=S)c2c(c1OCc1cccc(Cl)c1)CN1CCc3cc4c(cc3C1C2)OCO4 (stereo not drawn)
230 µM: MIC (Saccharomyces cerevisiae) | MIC (Candida albicans [3]) | MIC (Enterococcus faecalis) | MIC (Candida tropicalis) | MIC (Pseudomonas aeruginosa [4]) | MIC (Aspergillus flavus) | MIC (Escherichia coli [5])
60 µM: MIC (Staphylococcus aureus [2])
120 µM: MIC (Candida parapsilosis) | MIC (Staphylococcus aureus [7]) | MIC (Bacillus subtilis) | MIC (Aspergillus fumigatus) | MIC (Klebsiella pneumoniae) | MIC (Pichia norvegensis) | MIC (Acinetobacter baumannii)
470 µM: MIC (Escherichia coli [6]) | MIC (Cyberlindnera jadinii) | MIC (Micrococcus luteus) | MIC (Candida albicans [8]) | MIC (Pseudomonas aeruginosa [9])

COc1cc(/C=N/NC(N)=S)c2c(c1OCc1ccc(Cl)cc1)CN1CCc3cc4c(cc3C1C2)OCO4 (stereo not drawn)
470 µM: MIC (Saccharomyces cerevisiae) | MIC (Cyberlindnera jadinii) | MIC (Bacillus subtilis) | MIC (Aspergillus fumigatus) | MIC (Aspergillus flavus)
120 µM: MIC (Klebsiella pneumoniae)
230 µM: MIC (Escherichia coli [6]) | MIC (Staphylococcus aureus [2]) | MIC (Candida albicans [3]) | MIC (Micrococcus luteus) | MIC (Staphylococcus aureus [7]) | MIC (Enterococcus faecalis) | MIC (Candida albicans [8]) | MIC (Candida tropicalis) | MIC (Pseudomonas aeruginosa [4]) | MIC (Pichia norvegensis) | MIC (Escherichia coli [5]) | MIC (Acinetobacter baumannii) | MIC (Pseudomonas aeruginosa [9])
7 µM: MIC (Candida parapsilosis)
